Results: ChEMBL document CHEMBL4190404, “Synthesis and characterization of amino acid substituted sunitinib analogues for the treatment of AML” (Bioorg Med Chem Lett, 2018)

System: not listed separately
Assay: Aqueous solubility in pH 7.4 phosphate buffer at 120 uM after 24 hrs by HPLC method
Type: physicochemical
Details: not given
With Cc1[nH]c(/C=C2\C(=O)Nc3ccc(C(=O)N[C@@H](Cc4ccccc4)C(=O)O)cc32)c(C)c1C(=O)O the solubility at 24 h, 120 µM was at least 120 µM. With COC(=O)CC[C@H](NC(=O)c1c(C)[nH]c(/C=C2\C(=O)Nc3ccc(C(=O)OC)cc32)c1C)C(=O)OC the solubility at 24 h, 120 µM was under 5 µM.

System: not listed separately
Assay: Aqueous solubility in pH 5.5 phosphate buffer at 120 uM after 24 hrs by HPLC method
Type: physicochemical
Details: phosphate buffer, pH 5.5
For Cc1[nH]c(/C=C2\C(=O)Nc3ccc(C(=O)N[C@@H](Cc4ccccc4)C(=O)O)cc32)c(C)c1C(=O)O, the solubility at 24 h, 120 µM was under 5 µM. Compound COC(=O)CC[C@H](NC(=O)c1c(C)[nH]c(/C=C2\C(=O)Nc3ccc(C(=O)OC)cc32)c1C)C(=O)OC has a solubility at 24 h, 120 µM of under 5 µM.

System: Receptor-type tyrosine-protein kinase FLT3 (Homo sapiens), P36888 [UNDEFINED MUTATION]
Sequence (P36888 whole entry, looked up, change not shown): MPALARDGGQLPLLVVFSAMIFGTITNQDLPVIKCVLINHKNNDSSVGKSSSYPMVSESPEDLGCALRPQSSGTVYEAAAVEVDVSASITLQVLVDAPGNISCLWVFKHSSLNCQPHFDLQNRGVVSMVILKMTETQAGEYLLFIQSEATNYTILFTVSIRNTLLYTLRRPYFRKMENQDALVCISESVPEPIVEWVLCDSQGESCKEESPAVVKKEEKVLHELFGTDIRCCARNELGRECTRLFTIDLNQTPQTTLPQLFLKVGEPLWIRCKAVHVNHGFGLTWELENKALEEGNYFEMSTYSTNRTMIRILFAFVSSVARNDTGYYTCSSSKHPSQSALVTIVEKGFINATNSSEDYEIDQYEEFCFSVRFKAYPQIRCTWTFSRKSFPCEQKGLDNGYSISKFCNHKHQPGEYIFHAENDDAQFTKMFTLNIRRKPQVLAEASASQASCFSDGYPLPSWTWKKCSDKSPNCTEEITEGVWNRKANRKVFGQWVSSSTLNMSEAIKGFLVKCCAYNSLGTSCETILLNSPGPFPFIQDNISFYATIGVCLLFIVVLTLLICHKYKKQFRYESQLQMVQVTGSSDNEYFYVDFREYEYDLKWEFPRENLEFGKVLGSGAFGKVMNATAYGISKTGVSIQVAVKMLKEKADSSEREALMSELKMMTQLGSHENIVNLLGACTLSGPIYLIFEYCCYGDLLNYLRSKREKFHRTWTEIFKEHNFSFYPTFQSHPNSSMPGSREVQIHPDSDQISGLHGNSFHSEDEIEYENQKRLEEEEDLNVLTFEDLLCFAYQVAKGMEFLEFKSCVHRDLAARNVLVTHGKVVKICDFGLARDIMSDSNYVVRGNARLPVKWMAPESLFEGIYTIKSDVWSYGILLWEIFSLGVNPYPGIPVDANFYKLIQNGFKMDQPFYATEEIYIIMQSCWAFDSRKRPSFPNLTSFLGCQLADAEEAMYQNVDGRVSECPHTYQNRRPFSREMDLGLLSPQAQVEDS
Assay: Inhibition of FLT3 ITD mutant (unknown origin) using TAMRA-Src- tide as substrate at 12.5 uM after 1 hr by fluorescence polarization assay relative to control
Details: not given
Method in brief: (§1)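 FLT3-ITD kinase inhibition by fluorescence polarization IMAP assay; each compound tested at 12.5 and 1.25 μM; percent inhibition, average of two parallel measurements.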
With COC(=O)CC[C@H](NC(=O)c1c(C)[nH]c(/C=C2\C(=O)Nc3ccc(C(=O)N[C@H](Cc4ccccc4)C(=O)O)cc32)c1C)C(=O)OC the inhibition was over 100%. For Cc1[nH]c(/C=C2\C(=O)Nc3ccc(C(=O)N[C@H](Cc4ccccc4)C(=O)O)cc32)c(C)c1C(=O)N[C@@H](Cc1ccccc1)C(=O)O, the inhibition was over 100%. In the case of COC(=O)CC[C@@H](NC(=O)c1ccc2c(c1)/C(=C/c1[nH]c(C)c(C(=O)N[C@H](CCC(=O)OC)C(=O)OC)c1C)C(=O)N2)C(=O)OC, the inhibition is reported as 75.4%. With COC(=O)[C@@H](Cc1ccccc1)NC(=O)c1ccc2c(c1)/C(=C/c1[nH]c(C)c(C(=O)N[C@@H](Cc3ccccc3)C(=O)O)c1C)C(=O)N2 the inhibition was over 100%. For COC(=O)CC[C@@H](NC(=O)c1ccc2c(c1)/C(=C/c1[nH]c(C)c(C(=O)O)c1C)C(=O)N2)C(=O)OC, the inhibition was 12.1%. Cc1[nH]c(/C=C2\C(=O)Nc3ccc(C(=O)N[C@@H](Cc4ccccc4)C(=O)O)cc32)c(C)c1C(=O)O gave an inhibition of over 100%. For COC(=O)CC[C@H](NC(=O)c1c(C)[nH]c(/C=C2\C(=O)Nc3ccc(C(=O)OC)cc32)c1C)C(=O)OC, the inhibition was 92.2%.

System: Receptor-type tyrosine-protein kinase FLT3 (Homo sapiens), P36888 [UNDEFINED MUTATION]
Assay: Inhibition of FLT3 ITD mutant (unknown origin) using TAMRA-Src- tide as substrate at 1.25 uM after 1 hr by fluorescence polarization assay relative to control
Details: not given
Method in brief: as §1
Work on COC(=O)CC[C@H](NC(=O)c1c(C)[nH]c(/C=C2\C(=O)Nc3ccc(C(=O)N[C@H](Cc4ccccc4)C(=O)O)cc32)c1C)C(=O)OC yielded an inhibition of 74.2%. For Cc1[nH]c(/C=C2\C(=O)Nc3ccc(C(=O)N[C@H](Cc4ccccc4)C(=O)O)cc32)c(C)c1C(=O)N[C@@H](Cc1ccccc1)C(=O)O, the inhibition was 74.2%. With COC(=O)CC[C@@H](NC(=O)c1ccc2c(c1)/C(=C/c1[nH]c(C)c(C(=O)N[C@H](CCC(=O)OC)C(=O)OC)c1C)C(=O)N2)C(=O)OC the inhibition was 62.5%. With COC(=O)[C@@H](Cc1ccccc1)NC(=O)c1ccc2c(c1)/C(=C/c1[nH]c(C)c(C(=O)N[C@@H](Cc3ccccc3)C(=O)O)c1C)C(=O)N2 the inhibition was 74.2%. In the case of COC(=O)CC[C@@H](NC(=O)c1ccc2c(c1)/C(=C/c1[nH]c(C)c(C(=O)O)c1C)C(=O)N2)C(=O)OC, the inhibition is reported as 80.6%. With Cc1[nH]c(/C=C2\C(=O)Nc3ccc(C(=O)N[C@@H](Cc4ccccc4)C(=O)O)cc32)c(C)c1C(=O)O the inhibition was 97.4%. With COC(=O)CC[C@H](NC(=O)c1c(C)[nH]c(/C=C2\C(=O)Nc3ccc(C(=O)OC)cc32)c1C)C(=O)OC the inhibition was 87%.

System: not listed separately
Assay: Dissociation constant, pKa of the compound at 25 to 50 uM by UV spectroscopy
Type: physicochemical
Details: not given
Method in brief: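 Carboxyl pKa by automated UV/pH titration with MeOH as co-solvent.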
COC(=O)CC[C@H](NC(=O)c1c(C)[nH]c(/C=C2\C(=O)Nc3ccc(C(=O)N[C@H](Cc4ccccc4)C(=O)O)cc32)c1C)C(=O)OC gave a pKa at up to 50 µM of 3.01. Work on Cc1[nH]c(/C=C2\C(=O)Nc3ccc(C(=O)N[C@H](Cc4ccccc4)C(=O)O)cc32)c(C)c1C(=O)N[C@@H](Cc1ccccc1)C(=O)O yielded a pKa at up to 50 µM of 3. COC(=O)[C@@H](Cc1ccccc1)NC(=O)c1ccc2c(c1)/C(=C/c1[nH]c(C)c(C(=O)N[C@@H](Cc3ccccc3)C(=O)O)c1C)C(=O)N2 gave a pKa at up to 50 µM of 3. Compound COC(=O)CC[C@@H](NC(=O)c1ccc2c(c1)/C(=C/c1[nH]c(C)c(C(=O)O)c1C)C(=O)N2)C(=O)OC has a pKa at up to 50 µM of 5.47.

System: not listed separately
Assay: Apparent partition coefficient, log P of the compound in n-octanol/aqueous mixture at pH 7.4 after 1 hr by shake flask method
Type: physicochemical
Details: not given
COC(=O)CC[C@H](NC(=O)c1c(C)[nH]c(/C=C2\C(=O)Nc3ccc(C(=O)N[C@H](Cc4ccccc4)C(=O)O)cc32)c1C)C(=O)OC showed a logD at 1 h of 4.07. Work on Cc1[nH]c(/C=C2\C(=O)Nc3ccc(C(=O)N[C@H](Cc4ccccc4)C(=O)O)cc32)c(C)c1C(=O)N[C@@H](Cc1ccccc1)C(=O)O yielded a logD at 1 h of 5.62. For COC(=O)CC[C@@H](NC(=O)c1ccc2c(c1)/C(=C/c1[nH]c(C)c(C(=O)N[C@H](CCC(=O)OC)C(=O)OC)c1C)C(=O)N2)C(=O)OC, the logD at 1 h was 3.36. Compound COC(=O)[C@@H](Cc1ccccc1)NC(=O)c1ccc2c(c1)/C(=C/c1[nH]c(C)c(C(=O)N[C@@H](Cc3ccccc3)C(=O)O)c1C)C(=O)N2 has a logD at 1 h of 5.68.

System: not listed separately
Assay: n-Octanol-buffer distribution coefficient, log D of the compound at pH 7.4 after 1 hr by shake flask method
Type: physicochemical
Details: not given
Compound COC(=O)CC[C@H](NC(=O)c1c(C)[nH]c(/C=C2\C(=O)Nc3ccc(C(=O)N[C@H](Cc4ccccc4)C(=O)O)cc32)c1C)C(=O)OC has a logD at 1 h of -0.32. In the case of Cc1[nH]c(/C=C2\C(=O)Nc3ccc(C(=O)N[C@H](Cc4ccccc4)C(=O)O)cc32)c(C)c1C(=O)N[C@@H](Cc1ccccc1)C(=O)O, the logD at 1 h is reported as -3.18. For COC(=O)CC[C@@H](NC(=O)c1ccc2c(c1)/C(=C/c1[nH]c(C)c(C(=O)N[C@H](CCC(=O)OC)C(=O)OC)c1C)C(=O)N2)C(=O)OC, the logD at 1 h was 3.36. Work on COC(=O)[C@@H](Cc1ccccc1)NC(=O)c1ccc2c(c1)/C(=C/c1[nH]c(C)c(C(=O)N[C@@H](Cc3ccccc3)C(=O)O)c1C)C(=O)N2 yielded a logD at 1 h of 1.28.

System: not listed separately
Assay: n-Octanol-buffer distribution coefficient, log D of the compound at pH 5.5 after 1 hr by shake flask method
Type: physicochemical
Details: not given
COC(=O)CC[C@H](NC(=O)c1c(C)[nH]c(/C=C2\C(=O)Nc3ccc(C(=O)N[C@H](Cc4ccccc4)C(=O)O)cc32)c1C)C(=O)OC gave a logD at 1 h of 1.58. Compound Cc1[nH]c(/C=C2\C(=O)Nc3ccc(C(=O)N[C@H](Cc4ccccc4)C(=O)O)cc32)c(C)c1C(=O)N[C@@H](Cc1ccccc1)C(=O)O has a logD at 1 h of 0.62. COC(=O)CC[C@@H](NC(=O)c1ccc2c(c1)/C(=C/c1[nH]c(C)c(C(=O)N[C@H](CCC(=O)OC)C(=O)OC)c1C)C(=O)N2)C(=O)OC gave a logD at 1 h of 3.36. COC(=O)[C@@H](Cc1ccccc1)NC(=O)c1ccc2c(c1)/C(=C/c1[nH]c(C)c(C(=O)N[C@@H](Cc3ccccc3)C(=O)O)c1C)C(=O)N2 showed a logD at 1 h of 3.18.

System: MV4-11
Assay: Antiproliferative activity against human MV4-11 cells after 72 hrs by Celltiter-Glo luminescent cell viability assay
Type: functional, cell-based
Details: MV4-11, 72 h
Method in brief: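 MV4-11 leukaemia cells, 72 h proliferation assay, luminescence read-out; IC50 determined from concentration–response.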
In the case of COC(=O)[C@@H](Cc1ccccc1)NC(=O)c1ccc2c(c1)/C(=C/c1[nH]c(C)c(C(=O)N[C@@H](Cc3ccccc3)C(=O)O)c1C)C(=O)N2, the IC50 is reported as 13 µM. COC(=O)CC[C@H](NC(=O)c1c(C)[nH]c(/C=C2\C(=O)Nc3ccc(C(=O)OC)cc32)c1C)C(=O)OC gave an IC50 of 0.08 µM.

System: not listed separately
Assay: Lipophilicity, chromatographic hydrophobicity index of the compound at pH 7.4 by HPLC method
Type: physicochemical
Details: buffer
Method in brief: (§2)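 RP-HPLC with buffer/acetonitrile gradient elution; CHI profile at starting pH 10.5, 7.4, 5.5 and 1.2; values given as average of the compound group.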
Cc1[nH]c(/C=C2\C(=O)Nc3ccc(C(=O)N[C@@H](Cc4ccccc4)C(=O)O)cc32)c(C)c1C(=O)O showed a CHI of 32. Work on COC(=O)CC[C@H](NC(=O)c1c(C)[nH]c(/C=C2\C(=O)Nc3ccc(C(=O)OC)cc32)c1C)C(=O)OC yielded a CHI of 73.

System: not listed separately
Assay: Lipophilicity, chromatographic hydrophobicity index of the compound at pH 5.5 by HPLC method
Type: physicochemical
Details: buffer
Method in brief: as §2
With Cc1[nH]c(/C=C2\C(=O)Nc3ccc(C(=O)N[C@@H](Cc4ccccc4)C(=O)O)cc32)c(C)c1C(=O)O the CHI was 41. Work on COC(=O)CC[C@H](NC(=O)c1c(C)[nH]c(/C=C2\C(=O)Nc3ccc(C(=O)OC)cc32)c1C)C(=O)OC yielded a CHI of 73.

System: not listed separately
Assay: Lipophilicity, chromatographic hydrophobicity index of the compound at pH 1.2 by HPLC method
Type: physicochemical
Details: buffer
Method in brief: as §2
Work on Cc1[nH]c(/C=C2\C(=O)Nc3ccc(C(=O)N[C@@H](Cc4ccccc4)C(=O)O)cc32)c(C)c1C(=O)O yielded a CHI of 63. COC(=O)CC[C@H](NC(=O)c1c(C)[nH]c(/C=C2\C(=O)Nc3ccc(C(=O)OC)cc32)c1C)C(=O)OC showed a CHI of 73.

System: not given
Details: buffer, pH 10.5
Compound Cc1[nH]c(/C=C2\C(=O)Nc3ccc(C(=O)N[C@@H](Cc4ccccc4)C(=O)O)cc32)c(C)c1C(=O)O has a CHI of 24. COC(=O)CC[C@H](NC(=O)c1c(C)[nH]c(/C=C2\C(=O)Nc3ccc(C(=O)OC)cc32)c1C)C(=O)OC gave a CHI of 73.
